In the library only some 2.3% were active in any assay of this set; here they are far more common.
FN deposit inh: fibronectin deposition inhibition | AH1F fibroblasts, Alexa488-fibronectin deposition fluorescence, overnight | inhibition, % at 12.6 µM | actives 0.086% (n = 350,000) | AID 743247;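 active means mean inhibition across replicates of 30% or more, regardless of how many single replicates reach that level; inconclusive means mean under 30% yet at least half of replicates reach 30%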;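 further: positive control wells lacked labelled fibronectin entirely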
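Material – AH1F fibroblast monolayer, labelled fibronectin deposition · Reagent – labelled fibronectin 24 nM · Timing – 1 h adhesion, overnight exposure · Measured by – fluorescence at 485 nm excitation, 525 nm emission · Read-out – inhibition of fibronectin deposition signal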
LGR2 antag: Drosophila LGR2 receptor signaling inhibition; HEK293 LGR2, CRE-luciferase, bursicon-stimulated, 4 h; inhibition, % at 9.99 µM; actives 0.35% (n = 380,000);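 active means drop in luminescence signal, shown as inhibition above about 50% in the replicate tests, limit read from the data, passing the limit was not always enough; inconclusive means probably only some replicates passing the limit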;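 further: agonist challenge used bursicon conditioned medium at about half maximal strength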
TROY signal inh: TROY signaling inhibition. Q293 LMP1-TROYcd NF-kB luciferase reporter, 4 h. inhibition, % at 10 µM. actives 0.98% (n = 360,000). AID 1347056;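 active means compounds whose plate-normalised and pattern-corrected inhibition of the luciferase reporter signal at the single screening dose is 50% or more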
EWS-Fli inh: inhibitors of EWS/Fli oncoprotein transcriptional activity; inhibition, % at 12.6 µM; A673 NR0B1-luciferase reporter, viability-normalised; actives 0.67% (n = 350,000);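 active means mean inhibition of at least 50% after viability correction, with every replicate also passing that limit; inconclusive means mean reaches 50% but only one of two replicates passes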;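 further: firefly luciferase signal divided by Alamar Blue viability fluorescence both relative to DMSO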
TWEAK Fn14 block: blocks TWEAK-Fn14 interaction in a reporter cell assay; TWEAK-stimulated Fn14 reporter cells, luciferase luminescence, 8 h; actives 2% (n = 360,000); inhibition, % at 10 µM; in the data active means inhibition above about 50%
Xi reactivation: activators of X-chromosome reactivation in mouse fibroblasts. actives 0.055% (n = 360,000). XiGFP mouse fibroblasts, % GFP-positive cells imaging, 3 d; cells co-treated with 5-aza-dC sensitizer; scaled so ellipticine positive control = 100%. activation, % at 7.58 µM;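 active means mean normalized replicate activation at least 10% and every replicate at or above 10%; inconclusive means only one of the two criteria met; inactive means mean below 10% and not all replicates reach 10%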;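 further: 0% = median of on-plate neutral control wells and 100% = ellipticine 6 µM median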
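Assay system: SV40-immortalized XiGFP fibroblast cells, line 68-5-11; buffer or medium: DMEM plus 5-aza-dC sensitizer; compound: one concentration, pinned; timing: compounds 3 days, fix/stain 15 min at room temperature; benchmarks: positive control ellipticine, 6 µM final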
An asterisk follows results filed as active.

CC(C)[C@@H]1COCc2cn(nn2)CC[C@@H](Cc2ccc(Cl)cc2)C(=O)N1 was read as FN deposit inh -3 and Xi reactivation 0.
Screening Cc1cccc(N(C)S(=O)(=O)c2ccc3c(c2)C(C)(C)C(=O)N3C)c1 returned FN deposit inh 7, LGR2 antag -4, TROY signal inh -13, EWS-Fli inh -17, TWEAK Fn14 block 88* and Xi reactivation 0.
COc1ccccc1-c1cc(C(F)(F)F)nc(S(=O)(=O)CCCC(=O)N2CCCCC2C)n1 (stereo unspecified) was read as FN deposit inh 16, TROY signal inh 65* and TWEAK Fn14 block 83*.
Cc1cccc(-c2nnc3n2N=C(c2ccccc2)CS3)c1 was read as FN deposit inh active, TROY signal inh 5 and TWEAK Fn14 block 4.
`C/C=C/c1ccc([C@H]2[C@@H](CO)N(C(=O)C3CC3)C23CN(C(=O)NC(C)C)C3)cc1` gave FN deposit inh 0, LGR2 antag -20, EWS-Fli inh 3 and Xi reactivation 0.
O=C1CCCc2cc3c(cc21)CC1(C3)Cc2cc3c(cc2C1)C(=O)CCC3 was read as FN deposit inh -7, LGR2 antag 34, TROY signal inh 61*, EWS-Fli inh inconclusive, TWEAK Fn14 block 35 and Xi reactivation 0.
For COc1cc(/C=C(\C#N)c2nc3ccccc3o2)ccc1O the results were FN deposit inh -5, LGR2 antag -1, TROY signal inh -4, EWS-Fli inh -5, TWEAK Fn14 block 34 and Xi reactivation 18*.
Screening C[C@@H]1CN([C@H](C)CO)C(=O)c2cc(-c3cccc(F)c3)cnc2O[C@H]1CN(C)CC1CCOCC1 returned LGR2 antag -7, EWS-Fli inh -10 and Xi reactivation 0.
`CCN(CC)c1ccc2cc(S(=O)(=O)c3ccc(Cl)cc3)c(=O)oc2c1` gave FN deposit inh -2, LGR2 antag 10, TROY signal inh -8, EWS-Fli inh 10, TWEAK Fn14 block -10 and Xi reactivation 0.
`Cc1c(/C(O)=C2/C(=O)C(=O)N(CCN3CCOCC3)C2c2ccccn2)cnn1-c1ccccc1` (stereo unspecified) gave FN deposit inh -11, LGR2 antag 80*, TROY signal inh 85*, EWS-Fli inh 13, TWEAK Fn14 block 92* and Xi reactivation 0.
`CN(C)C(=O)C[C@@H]1CC[C@H]2[C@H](COc3ccc(NC(=O)C4CCOCC4)cc3C(=O)N2C)O1` gave FN deposit inh -5, LGR2 antag 2, EWS-Fli inh -4 and Xi reactivation 0.
`Brc1ccc2nc(N3CCN(c4ccccc4)CC3)sc2c1` gave FN deposit inh 19, LGR2 antag -34, TROY signal inh -28, EWS-Fli inh -22, TWEAK Fn14 block -56 and Xi reactivation 0.
For O=C(Nc1nc(-c2ccncc2)cs1)c1ccc(S(=O)(=O)N2CCOCC2)cc1 the results were FN deposit inh 4, TROY signal inh 6 and TWEAK Fn14 block 2.
Screening Cc1ccc(S(=O)(=O)c2cc3cc(Br)ccc3oc2=O)cc1 returned LGR2 antag 19, TROY signal inh -16 and TWEAK Fn14 block 80*.
`CC(C)NC(=O)Nc1ccc2c(c1)C(=O)N([C@H](C)CO)C[C@@H](C)[C@@H](CN(C)CC1CCCCC1)O2` gave LGR2 antag -1, EWS-Fli inh 6 and Xi reactivation 0.
CC(/C=C1\SC(=S)N(c2ccc(C(=O)O)cc2)C1=O)=C\c1ccccc1 was read as FN deposit inh 2, LGR2 antag 13, TROY signal inh 45, EWS-Fli inh -7, TWEAK Fn14 block 58* and Xi reactivation 0.
`C[C@@H]1CN([C@@H](C)CO)C(=O)Cc2cc(NS(=O)(=O)c3cccs3)ccc2O[C@@H]1CN(C)S(C)(=O)=O` gave LGR2 antag -5, EWS-Fli inh -10 and Xi reactivation 0.
COc1ccc(CC(=O)N2CCOCC2)cc1 was read as TROY signal inh -15 and TWEAK Fn14 block 99*.
Screening C[C@@H]1CN([C@H](C)CO)C(=O)c2cc(NC(=O)Nc3ccc(C(F)(F)F)cc3)ccc2O[C@H]1CN(C)Cc1ccc(Cl)c(Cl)c1 returned FN deposit inh -20, LGR2 antag 15, TROY signal inh 23, EWS-Fli inh 37, TWEAK Fn14 block 53* and Xi reactivation -1.
Screening Cc1cccnc1CCNC(=O)c1ccc(OC2CCN(Cc3ccccn3)CC2)cc1 returned FN deposit inh 4, LGR2 antag -20, TROY signal inh 50, EWS-Fli inh 0, TWEAK Fn14 block 55* and Xi reactivation 0.
Screening N#CC(C#N)=C1C=CC=CN1/C(=C\c1ccco1)C(=O)c1ccccc1 returned FN deposit inh 26, LGR2 antag 100*, TROY signal inh 69*, EWS-Fli inh 78*, TWEAK Fn14 block 76* and Xi reactivation 0.
Cc1cccc(-c2ccccc2[C@H]2[C@@H](C#N)N(c3ncc(-c4ccccc4)s3)[C@@H]2CO)c1 was read as FN deposit inh 5, LGR2 antag 5, EWS-Fli inh 2 and Xi reactivation 0.
For Cc1ccc(NC2=C/C(=N/S(=O)(=O)c3cccs3)c3ccccc3C2=O)cc1C the results were FN deposit inh -8, LGR2 antag 0, TROY signal inh -51, EWS-Fli inh -1, TWEAK Fn14 block -38 and Xi reactivation 0.
Screening O=C(N/N=C/c1ccc(-c2cccc(C(F)(F)F)c2)o1)c1ccccc1Br returned TROY signal inh 65* and TWEAK Fn14 block 59*.
`COc1ccc(-n2c(C)cc(C(=O)COC(=O)c3ccc(O)cc3O)c2C)cc1` gave FN deposit inh -12, TROY signal inh 23, EWS-Fli inh -28, TWEAK Fn14 block 54* and Xi reactivation 0.
COc1ccc(C(=O)Nc2ccc(Cl)c(S(=O)(=O)Nc3ccccc3OC)c2)cc1 was read as FN deposit inh -9, LGR2 antag 11, TROY signal inh 53*, TWEAK Fn14 block 81* and Xi reactivation 0.
`CC(=O)Nc1cccc(-c2cnc(N)c(C(=O)c3cccnc3)n2)c1` gave TROY signal inh 38 and TWEAK Fn14 block 82*.
O=C(Nc1ccc(N2CCN(Cc3ccccc3F)CC2)cc1)c1ccc([N+](=O)[O-])o1 was read as FN deposit inh 0, LGR2 antag 13, TROY signal inh 15, EWS-Fli inh 52*, TWEAK Fn14 block 27 and Xi reactivation 0.
COc1ccccc1NC(=O)N1CCCCN2[C@@H](CO)[C@H](c3ccc(-c4cccc(F)c4)cc3)[C@@H]2C1 was read as LGR2 antag 76*, EWS-Fli inh 0 and Xi reactivation 0.
For CC(=O)NC(=C(Cl)Cl)S(=O)(=O)c1ccccc1 the results were FN deposit inh -4, LGR2 antag 26, TROY signal inh -6, EWS-Fli inh -5, TWEAK Fn14 block 33 and Xi reactivation 0.
For COc1ccc(CNC(=O)C[C@@H]2C=C[C@H](NS(=O)(=O)c3cccc(OC)c3)[C@H](CO)O2)cc1 the results were LGR2 antag 3, EWS-Fli inh -9 and Xi reactivation 0.

Screening data (PubChem BioAssay)
